Results published in ChEMBL document CHEMBL3616366, “Design, synthesis and biological activity of new amides derived from 3-methyl-3-phenyl-2,5-dioxo-pyrrolidin-1-yl-acetic acid” (Eur J Med Chem, 2015).
Active and inactive are the calls of the source.

Legend:
Mus musculus [1] = test: Neurotoxicity in albino CD-1 mouse assessed as motor impairment at 30 to 300 mg/kg mg/kg, ip measured after 2 hrs by rotarod test; format: toxicity, organism-based; conditions: in vivo
Method in brief: (§1)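 Rotarod in male CD-1 mice at 0.5 and 2 h after i.p. 30, 100 or 300 mg/kg (methylcellulose suspension); motor impairment = inability to keep balance on rod turning at 10 rpm for at least 1 min. Minimum neurotoxic dose reported.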

Mus musculus [2] = test: Anticonvulsant activity in ip dosed albino CD-1 mouse assessed as protection against 6 Hz current-induced seizure measured after 2.0 hrs; format: functional; conditions: CD-1, ip, read-out: MED
Method in brief: (§2)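 6-Hz psychomotor test: corneal stimulation 32 mA, 0.2 ms monopolar rectangular pulses at 6 Hz for 3 s, mice restrained then released to observation cage. Protected if normal exploratory behaviour resumes within 10 s. Doses 30, 100, 300 mg/kg i.p.; read at 0.5 and 2 h; minimum active dose.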

Mus musculus [3] = test: Anticonvulsant activity in albino CD-1 mouse assessed as protection against maximal electroshock-induced seizure at 30 to 300 mg/kg, ip measured after 0.5 hrs; format: functional; conditions: for minimal effective dose: CD-1, ip, read-out: MED
Method in brief: (§3)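 Male CD-1 mice (16–26 g), compound suspended in 0.5% methylcellulose/water, i.p. at 30, 100, 300 mg/kg; four mice per group, each used once. Electroconvulsion by electrical stimulus 0.2 s at 50 Hz; protection scored at 0.5 and 2 h. Value is minimum dose showing activity.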

Mus musculus [4] = test: Neurotoxicity in albino CD-1 mouse assessed as motor impairment at 30 to 300 mg/kg mg/kg, ip measured after 0.5 hrs by rotarod test; format: toxicity, organism-based; conditions: in vivo; method in brief: as §1
Mus musculus [5] = test: Anticonvulsant activity in albino CD-1 mouse assessed as protection against maximal electroshock-induced seizure at 30 to 300 mg/kg, ip measured after 2.0 hrs; format: functional; conditions: for minimal effective dose: CD-1, ip, read-out: MED; method in brief: as §3
Mus musculus [6] = test: Anticonvulsant activity in albino CD-1 mouse assessed as protection against subcutaneous pentylenetetrazole-induced seizure at 30 to 300 mg/kg, ip measured after 2.0 hrs; format: functional; conditions: for minimal effective dose: CD-1, 2 h, read-out: MED
Method in brief: (§4)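 Male CD-1 mice given compound i.p. (0.5% methylcellulose suspension) at 30, 100, 300 mg/kg, four per group; pentylenetetrazole 85 mg/kg s.c. at 0.5 or 2 h. Absence of clonic convulsions (≥5 s) over 30 min observation counts as protection. Minimum active dose reported.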

Mus musculus [7] = test: Anticonvulsant activity in ip dosed albino CD-1 mouse assessed as protection against 6 Hz current-induced seizure measured after 0.5 hrs; format: functional; conditions: CD-1, ip, read-out: MED; method in brief: as §2
Mus musculus [8] = test: Anticonvulsant activity in albino CD-1 mouse assessed as protection against subcutaneous pentylenetetrazole-induced seizure at 30 to 300 mg/kg, ip measured after 0.5 hrs; format: functional; conditions: for minimal effective dose: CD-1, 0.5 h, read-out: MED; method in brief: as §4
[9] = Protective index, ratio of TD50 for neurotoxicity in ip dosed albino CD-1 mouse to ED50 for anticonvulsant activity in ip dosed maximal electoshock-induced seizure albino CD-1 mouse model; format: toxicity, organism-based; conditions: in vivo, read-out: Ratio TD50/ED50
Method in brief: (§5)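 Protective index computed as TD50 (rotarod) divided by ED50 (MES or scPTZ), both from probit analysis on groups of six i.p.-dosed mice.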

Mus musculus [10] = test: Anticonvulsant activity in ip dosed albino CD-1 mouse assessed as protection against subcutaneous pentylenetetrazole-induced seizure measured as time to peak effect; format: functional
Method in brief: (§6)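 Quantitative work at time of peak effect previously estimated in screening; groups of six mice given various i.p. doses until ≥3 points within 10–90% seizure protection (MES or scPTZ) or minimal motor impairment on rotarod (10 rpm, failure to hold ≥1 min).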

[11] = Neurotoxicity in ip dosed albino CD-1 mouse assessed as motor impairment by rotarod test; format: toxicity, organism-based; conditions: in vivo; method in brief: as §6
Mus musculus [12] = test: Anticonvulsant activity in ip dosed albino CD-1 mouse assessed as protection against maximal electroshock-induced seizure; format: functional; conditions: CD-1, ip; method in brief: as §6
Mus musculus [13] = test: Anticonvulsant activity in ip dosed albino CD-1 mouse assessed as protection against maximal electroshock-induced seizure measured as time to peak effect; format: functional; method in brief: as §6
Mus musculus [14] = test: Neurotoxicity in albino CD-1 mouse assessed as mouse mortality at 300 mg/kg mg/kg, ip measured after 0.5 hrs; format: toxicity, organism-based; conditions: in vivo
Method in brief: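 Male albino CD-1 mice (16–26 g), four per group, each used once. Compounds were suspended in 0.5% methylcellulose/water and injected i.p. at 30, 100 and 300 mg/kg. Acute motor impairment was scored by rotarod at 0.5 and 2 h: inability to stay on a rod turning at 10 rpm for at least 1 min.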

Salmonella typhimurium [15] = test: Mutagenic activity in Salmonella typhimurium TA100 assessed as mutagenicity index at 40 ng/ml by Ames test; format: toxicity, organism-based; conditions: salmonella enterica subsp. enterica serovar typhimurium
Method in brief: (§7)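 Ames TA100 liquid pre-incubation (minimal medium, 37 °C) and V. harveyi assay (BOSS medium, 30 °C); test at 40 ng/ml, triplicate. Mutagenic index = induced revertants / spontaneous revertants (DMSO control); M.I. ≥2 considered mutagenic.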

Salmonella typhimurium [16] = test: Antimutagenic activity in Salmonella typhimurium TA100 assessed as inhibition of nitroquinoline-N-oxide-induced revertant colonies by Ames test; format: functional, Salmonella enterica subsp. enterica serovar Typhimurium
Method in brief: (§8)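 Revertants induced by 4-nitroquinoline-N-oxide (final 40 ng/ml) with versus without test compound; TA100 at 37 °C, V. harveyi strains at 30 °C in BOSS medium. Three independent repetitions; inhibition % = 100 − (R1/R2 × 100); 25–40% moderate, ≥40% strong.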

Vibrio harveyi [17] = test: Antimutagenic activity in Vibrio harveyi BB7XM assessed as inhibition of nitroquinoline-N-oxide-induced revertant colonies; format: functional; method in brief: as §8
Vibrio harveyi [18] = test: Mutagenic activity in Vibrio harveyi BB7XM assessed as mutagenicity index at 40 ng/ml; format: organism-based; conditions: in vivo; method in brief: as §7
Vibrio harveyi [19] = test: Antimutagenic activity in Vibrio harveyi BB7 assessed as inhibition of nitroquinoline-N-oxide-induced revertant colonies; format: functional; method in brief: as §8
Vibrio harveyi [20] = test: Mutagenic activity in Vibrio harveyi BB7 assessed as mutagenicity index at 40 ng/ml; format: organism-based; conditions: in vivo; method in brief: as §7
Rattus norvegicus = species on record: Rattus norvegicus; test: Displacement of [3H]BTX from voltage-sensitive sodium channel site2 in rat cerebral cortex at 100 uM measured after 60.0 mins by scintillation counting; format: tissue-based
Mus musculus [21] = test: Anticonvulsant activity in ip dosed albino CD-1 mouse assessed as protection against subcutaneous pentylenetetrazole-induced seizure; format: functional; method in brief: as §6
[22] = Protective index, ratio of TD50 for neurotoxicity in ip dosed albino CD-1 mouse to ED50 for anticonvulsant activity in ip dosed subcutaneous pentylenetetrazole-induced seizure albino CD-1 mouse model; format: toxicity, organism-based; conditions: in vivo, read-out: Ratio TD50/ED50; method in brief: as §5

Compound | MTC (Mus musculus [1]) | minimal effective dose (Mus musculus [3]) | MTC (Mus musculus [4]) | minimal effective dose (Mus musculus [5]) | MED (Mus musculus [6]) | MED (Mus musculus [8]) | Time (Mus musculus [10]) | TD50 [11] | Time (Mus musculus [13]) | MED (Mus musculus [3]) | MED (Mus musculus [5]) | minimal effective dose (Mus musculus [8]) | minimal effective dose (Mus musculus [6]) | further results
CC1(c2ccccc2)CC(=O)N(CC(=O)N2CCN(c3cccc(C(F)(F)F)c3)CC2)C1=O (configuration not stated) | Non-toxic | 300 mg/kg | Non-toxic | 300 mg/kg | inactive | inactive |  |  |  |  |  |  |  | minimal effective dose (Mus musculus [2]): 300 mg/kg; minimal effective dose (Mus musculus [7]): 300 mg/kg
CC1(c2ccccc2)CC(=O)N(CC(=O)N2CCN(c3cccc(Cl)c3)CC2)C1=O (configuration not stated) | Non-toxic | 300 mg/kg | Non-toxic | 300 mg/kg | inactive | inactive | 2 h | > 500 mg/kg | 2 h |  |  |  |  | selectivity ratio [9]: > 2.32; ED50 (Mus musculus [12]): 215 mg/kg
CC1(c2ccccc2)CC(=O)N(CC(=O)N2CCN(c3cccc(Cl)c3Cl)CC2)C1=O (configuration not stated) | Non-toxic |  | Non-toxic |  | inactive |  |  |  |  | inactive | inactive | 300 mg/kg |  | 
CC1(c2ccccc2)CC(=O)N(CC(=O)N2CCN(C3CCCCC3)CC2)C1=O (configuration not stated) | Non-toxic |  | 300 mg/kg |  | inactive | inactive |  |  |  | inactive | inactive |  |  | Activity (Mus musculus [14]): Toxic
CC1(c2ccccc2)CC(=O)N(CC(=O)N2CCN(c3ccc(Cl)c(Cl)c3)CC2)C1=O (configuration not stated) | Non-toxic |  | Non-toxic | 300 mg/kg | inactive | inactive |  |  |  | inactive |  |  |  | Activity_index (Salmonella typhimurium [15]): 0.3; inhibition (INH) (Salmonella typhimurium [16]): 36%; inhibition (INH) (Vibrio harveyi [17]): 63%; Activity_index (Vibrio harveyi [18]): 0.7; inhibition (INH) (Vibrio harveyi [19]): 47%; Activity_index (Vibrio harveyi [20]): 1.2
COc1cccc(N2CCN(C(=O)CN3C(=O)CC(C)(c4ccccc4)C3=O)CC2)c1 (configuration not stated) | Non-toxic |  | Non-toxic |  | inactive |  |  |  |  | inactive | inactive | 100 mg/kg |  | 
CC1(c2ccccc2)CC(=O)N(CC(=O)N2CCN(c3ccccc3)CC2)C1=O (configuration not stated) | Non-toxic | 300 mg/kg | Non-toxic |  |  |  | 0.5 h | > 500 mg/kg | 0.5 h |  | inactive | 100 mg/kg | 300 mg/kg | inhibition (Rattus norvegicus): 34.2%; ED50 (Mus musculus [21]): 40.9 mg/kg; selectivity ratio [22]: > 12.2
CC1(c2ccccc2)CC(=O)N(CC(=O)N2CCOCC2)C1=O (configuration not stated) | Non-toxic | 300 mg/kg | Non-toxic | 300 mg/kg |  |  |  |  |  |  |  | 300 mg/kg | 300 mg/kg | minimal effective dose (Mus musculus [2]): 100 mg/kg; minimal effective dose (Mus musculus [7]): 100 mg/kg
CC1(c2ccccc2)CC(=O)N(CC(=O)N2CCN(Cc3ccccc3)CC2)C1=O (configuration not stated) | 300 mg/kg |  | 300 mg/kg |  |  |  | 0.5 h | 205 mg/kg | 0.5 h | inactive | inactive | 100 mg/kg | 300 mg/kg | ED50 (Mus musculus [21]): 96.5 mg/kg; selectivity ratio [22]: 2.12
CC1(c2ccccc2)CC(=O)N(CC(=O)N2CCN(c3ccc(Cl)cc3)CC2)C1=O (configuration not stated) | Non-toxic |  | Non-toxic |  |  |  |  |  |  | inactive | inactive | 300 mg/kg | 300 mg/kg | 
Cc1ccccc1N1CCN(C(=O)CN2C(=O)CC(C)(c3ccccc3)C2=O)CC1 (configuration not stated) | Non-toxic |  | Non-toxic |  | inactive | inactive |  |  |  | inactive | inactive |  |  | 
CC1(c2ccccc2)CC(=O)N(CC(=O)N2CCN(c3ncccn3)CC2)C1=O (configuration not stated) | Non-toxic |  | Non-toxic |  |  | inactive |  |  |  | inactive | inactive |  | 100 mg/kg | 
CC1(c2ccccc2)CC(=O)N(CC(=O)N2CCC(Cc3ccccc3)CC2)C1=O (configuration not stated) | Non-toxic |  | Non-toxic | 300 mg/kg | inactive |  | 0.5 h | > 500 mg/kg | 0.5 h | inactive |  | 100 mg/kg |  | Activity_index (Salmonella typhimurium [15]): 0.5; inhibition (INH) (Salmonella typhimurium [16]): 5%; inhibition (INH) (Vibrio harveyi [17]): 26%; ED50 (Mus musculus [21]): 60 mg/kg; selectivity ratio [22]: > 8.33; Activity_index (Vibrio harveyi [18]): 1.6; inhibition (INH) (Vibrio harveyi [19]): 22%; Activity_index (Vibrio harveyi [20]): 1.5
CCC1(C)CC(=O)NC1=O (configuration not stated) [ETHOSUXIMIDE] | Non-toxic |  | Non-toxic |  |  |  | 0.25 h |  | 0.25 h | inactive | inactive | 100 mg/kg | 300 mg/kg | ED50 (Mus musculus [12]): > 500 mg/kg
CCCC(CCC)C(=O)O [VALPROIC ACID] | Non-toxic | 300 mg/kg | Non-toxic |  | inactive |  | 0.5 h |  | 0.5 h |  | inactive | 300 mg/kg |  | 
Cc1cccc(N2CCN(C(=O)CN3C(=O)CC(C)(c4ccccc4)C3=O)CC2)c1 (configuration not stated) | 300 mg/kg | 100 mg/kg | 300 mg/kg | 300 mg/kg | inactive | inactive |  |  |  |  |  |  |  | 
O=C1NC(=O)C(c2ccccc2)(c2ccccc2)N1 [PHENYTOIN] | 100 mg/kg | 30 mg/kg | 100 mg/kg | 30 mg/kg | inactive | inactive | 1 h | 59.9 mg/kg | 1 h |  |  |  |  | selectivity ratio [9]: 5.56; ED50 (Mus musculus [21]): > 500 mg/kg; ED50 (Mus musculus [12]): 6.65 mg/kg
CC1(c2ccccc2)CC(=O)N(CC(=O)N2CCN(c3ccccc3Cl)CC2)C1=O (configuration not stated) | Non-toxic |  | Non-toxic |  |  | inactive | 2 h | > 500 mg/kg | 2 h | inactive | inactive |  | 100 mg/kg | ED50 (Mus musculus [21]): 120 mg/kg; selectivity ratio [22]: > 4.16
